Source: ChEMBL document CHEMBL2407035, “Identification of novel chromone based sulfonamides as highly potent and selective inhibitors of alkaline phosphatases” (Eur J Med Chem, 2013)
Calls of active or inactive are those of the source. No cut-off for these calls is given here.

Columns and labels:
[1] = target: Intestinal-type alkaline phosphatase (Bos taurus, UniProt P19111); assay: Inhibition of bovine intestinal alkaline phosphatase using p-NPP as substrate treated 10 mins before substrate addition measured after 30 mins by spectrophotometric assay
Method in brief: (§1)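 Calf intestinal ALP (0.025 U/mL) or TNALP (0.5 U/mL) in 50 mM Tris-HCl, 5 mM MgCl₂, 0.1 mM ZnCl₂, pH 9.5 with compound (1% DMSO final), 10 min. Started with 0.5 mM p-NPP, 30 min at 37 °C, p-nitrophenolate read at 405 nm. Screened at 0.1 mM. Actives (>50%) got 8–10 dilutions, 1 mM to 10 nM, three times in triplicate. IC50 by nonlinear fit, Ki by Cheng–Prusoff.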

[2] = target: 5'-nucleotidase (Homo sapiens) (UniProt P21589); assay: Inhibition of human Ecto-5'-NT expressed in african green monkey COS7 cells using AMP as substrate at 0.1 mM preincubated for 10 mins measured after 10 mins; format: cell-based; details: COS-7
Method in brief: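 Human ecto-5'-NT from membrane extracts of transfected COS-7 cells (6.94 µg/mL). Preincubated with compound 10 min at 37 °C in 10 mM Hepes, 2 mM MgCl₂, 1 mM CaCl₂, pH 7.4. Started with 500 µM AMP, 10 min at 37 °C, stopped at 99 °C for 20 min. Adenosine quantified by capillary electrophoresis, UV at 260 nm, with <10% substrate conversion.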

[3] = Inhibition of porcine kidney […] alkaline phosphatase using p-NPP as substrate treated 10 mins before substrate addition measured after 30 mins by spectrophotometric assay; design: species or system Sus scrofa; method in brief: as §1
[4] = target: T1, Alkaline phosphatase, tissue-nonspecific isozyme (Bos taurus, UniProt P09487); assay: Inhibition of bovine kidney […] alkaline phosphatase using p-NPP as substrate treated 10 mins before substrate addition measured after 30 mins by spectrophotometric assay; method in brief: as §1
T1 sequence (P09487 whole entry): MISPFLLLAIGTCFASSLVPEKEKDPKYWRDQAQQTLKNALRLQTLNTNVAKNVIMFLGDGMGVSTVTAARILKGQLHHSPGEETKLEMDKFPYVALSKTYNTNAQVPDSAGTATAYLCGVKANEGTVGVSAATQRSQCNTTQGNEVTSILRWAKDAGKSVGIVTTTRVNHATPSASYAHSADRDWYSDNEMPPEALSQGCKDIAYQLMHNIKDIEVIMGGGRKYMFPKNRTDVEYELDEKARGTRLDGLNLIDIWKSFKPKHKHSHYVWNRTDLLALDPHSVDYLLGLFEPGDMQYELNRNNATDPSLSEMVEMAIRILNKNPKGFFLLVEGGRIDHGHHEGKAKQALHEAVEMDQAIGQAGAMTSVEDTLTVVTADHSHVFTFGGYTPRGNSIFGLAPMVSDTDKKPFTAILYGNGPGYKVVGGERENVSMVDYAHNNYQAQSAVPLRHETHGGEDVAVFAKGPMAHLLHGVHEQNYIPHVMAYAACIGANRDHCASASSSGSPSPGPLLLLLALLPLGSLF

[5] = target: Intestinal-type alkaline phosphatase (Bos taurus) (UniProt P19111); assay: Competitive inhibition of bovine intestinal alkaline phosphatase using p-NPP as substrate by Double-reciprocal plot analysis
Method in brief: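 Calf intestinal ALP kinetics: initial velocities measured with 4-NPP at 0.01-1 mM and inhibitor at 0, 100 and 300 nM. Double-reciprocal plots (1/[S] vs 1/v) were used to assign the inhibition mode. Buffer is 50 mM Tris-HCl, 5 mM MgCl₂, 0.1 mM ZnCl₂, pH 9.5, read at 405 nm.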

Intestinal-type alkaline phosphatase, sequence (P19111 whole entry): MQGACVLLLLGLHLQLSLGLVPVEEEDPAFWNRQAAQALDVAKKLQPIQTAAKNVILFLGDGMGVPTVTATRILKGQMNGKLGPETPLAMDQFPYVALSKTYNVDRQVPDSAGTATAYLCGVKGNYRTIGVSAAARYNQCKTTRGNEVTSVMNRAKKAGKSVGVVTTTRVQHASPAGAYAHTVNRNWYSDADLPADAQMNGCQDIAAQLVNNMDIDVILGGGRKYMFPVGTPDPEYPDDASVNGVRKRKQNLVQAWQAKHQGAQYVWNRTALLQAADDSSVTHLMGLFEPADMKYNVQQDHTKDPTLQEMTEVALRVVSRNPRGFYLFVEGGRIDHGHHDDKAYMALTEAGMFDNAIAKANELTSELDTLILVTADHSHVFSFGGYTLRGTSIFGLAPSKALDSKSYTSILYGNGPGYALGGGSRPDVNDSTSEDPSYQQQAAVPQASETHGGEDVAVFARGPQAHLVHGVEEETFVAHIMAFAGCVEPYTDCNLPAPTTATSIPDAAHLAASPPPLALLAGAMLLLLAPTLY
5'-nucleotidase (Homo sapiens), sequence (P21589 whole entry): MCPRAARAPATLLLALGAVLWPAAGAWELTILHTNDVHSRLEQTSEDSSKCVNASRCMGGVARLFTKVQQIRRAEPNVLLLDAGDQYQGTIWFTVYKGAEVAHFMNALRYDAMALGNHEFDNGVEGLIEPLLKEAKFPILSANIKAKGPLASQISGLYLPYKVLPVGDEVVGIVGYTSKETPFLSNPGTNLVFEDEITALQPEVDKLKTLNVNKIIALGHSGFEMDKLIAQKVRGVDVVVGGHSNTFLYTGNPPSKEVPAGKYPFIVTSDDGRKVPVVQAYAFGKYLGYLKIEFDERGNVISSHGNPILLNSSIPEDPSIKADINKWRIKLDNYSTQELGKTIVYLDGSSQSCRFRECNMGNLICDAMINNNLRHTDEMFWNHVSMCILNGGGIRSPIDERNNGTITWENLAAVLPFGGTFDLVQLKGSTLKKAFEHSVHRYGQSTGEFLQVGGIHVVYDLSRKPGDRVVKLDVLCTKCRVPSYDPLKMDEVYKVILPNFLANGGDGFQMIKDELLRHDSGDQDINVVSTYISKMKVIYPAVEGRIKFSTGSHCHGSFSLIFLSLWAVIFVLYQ
Intestinal-type alkaline phosphatase (Bos taurus), sequence (P19111 20-506 limits assumed): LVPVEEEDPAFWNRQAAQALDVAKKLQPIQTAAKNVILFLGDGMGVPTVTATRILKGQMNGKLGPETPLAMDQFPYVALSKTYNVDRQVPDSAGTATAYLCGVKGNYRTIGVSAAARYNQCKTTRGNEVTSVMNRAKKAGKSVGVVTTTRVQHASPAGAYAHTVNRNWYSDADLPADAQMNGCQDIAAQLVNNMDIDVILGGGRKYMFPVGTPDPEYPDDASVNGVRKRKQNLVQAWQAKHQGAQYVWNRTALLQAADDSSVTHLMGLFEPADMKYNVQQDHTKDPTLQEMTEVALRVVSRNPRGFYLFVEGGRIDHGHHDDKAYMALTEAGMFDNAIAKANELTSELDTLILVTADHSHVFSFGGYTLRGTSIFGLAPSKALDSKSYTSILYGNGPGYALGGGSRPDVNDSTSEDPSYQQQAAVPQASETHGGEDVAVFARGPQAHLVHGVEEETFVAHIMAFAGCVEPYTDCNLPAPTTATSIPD

Ki [1]	inhibition [2]	Ki [3]	Ki [4]	inhibition [5]	Structure (SMILES)
0.4 µM	4%	18 µM	29 µM		CCOC1Oc2ccc(CC)cc2C(=O)/C1=C\Nc1ccccc1S(N)(=O)=O (centres undefined)
0.085 µM	26%	0.079 µM	0.25 µM		CCOC1Oc2ccccc2C(=O)/C1=C/Nc1ccc(S(=O)(=O)Nc2nnc(C)s2)cc1 (centres undefined)
0.78 µM	0%	2.8 µM	43 µM		O=c1c(C2Nc3ccccc3S(=O)(=O)N2)coc2ccc(F)cc12 (centres undefined)
1.43 µM	16%	66.8 µM	220 µM		CCOC1Oc2ccc(F)cc2C(=O)/C1=C\Nc1ccc(S(N)(=O)=O)cc1 (centres undefined)
0.41 µM	0%	21.2 µM	22 µM		CCOC1Oc2ccccc2C(=O)/C1=C/Nc1ccc(S(=O)(=O)Nc2ccccn2)cc1 (centres undefined)
9.3 µM	0%	73.6 µM	74 µM		CCOC1Oc2ccc(Br)cc2C(=O)/C1=C/Nc1ccc(S(=O)(=O)Nc2ccccn2)cc1 (centres undefined)
0.01 µM	0%	31.8 µM	21 µM		CCOC1Oc2ccc(F)cc2C(=O)/C1=C/Nc1ccc(S(=O)(=O)Nc2nnc(C)s2)cc1 (centres undefined)
0.021 µM	0%		0.13 µM	Active	O=c1c(C2Nc3ccccc3S(=O)(=O)N2)coc2ccc(Br)cc12 (centres undefined)
0.41 µM	52%	44.6 µM	48 µM		CCOC1Oc2ccc(Br)cc2C(=O)/C1=C\Nc1ccc(S(N)(=O)=O)cc1 (centres undefined)
5.1 µM	43%	55.3 µM	63 µM		CCOC1Oc2c(Br)cc(Br)cc2C(=O)/C1=C\Nc1ccc(S(N)(=O)=O)cc1 (centres undefined)
7.8 µM	0%	35.4 µM	23 µM		CCOC1Oc2ccccc2C(=O)/C1=C/Nc1ccc(S(=O)(=O)Nc2cc(OC)nc(OC)n2)cc1 (centres undefined)
0.8 µM	54%	67.9 µM	26 µM		CCOC1Oc2c(Br)cc(Br)cc2C(=O)/C1=C\Nc1cccc(S(N)(=O)=O)c1 (centres undefined)
90.6 µM	5.7%	10.9 µM	6.8 µM		CCOC1Oc2ccccc2C(=O)/C1=C\Nc1ccc(S(N)(=O)=O)cc1 (centres undefined)
33.5 µM	0%	41.7 µM	41 µM		CCOC1Oc2ccccc2C(=O)/C1=C\Nc1cccc(S(N)(=O)=O)c1 (centres undefined)
2.6 µM	13%	68.8 µM	60 µM		CCOC1Oc2ccc(CC)cc2C(=O)/C1=C\Nc1ccc(S(N)(=O)=O)cc1 (centres undefined)
8.7 µM	0%	51.3 µM	44 µM		CCOC1Oc2ccc(Br)cc2C(=O)/C1=C\Nc1cccc(S(N)(=O)=O)c1 (centres undefined)
0.2 µM	63%	11.7 µM	29 µM		CCOC1Oc2c(Br)cc(Br)cc2C(=O)/C1=C\Nc1ccccc1S(N)(=O)=O (centres undefined)
0.049 µM	0%	21.3 µM	27 µM		O=c1c(C2Nc3ccccc3S(=O)(=O)N2)coc2ccccc12 (centres undefined)
7.8 µM	0%	52.5 µM	38 µM		CCOC1Oc2ccccc2C(=O)/C1=C/Nc1ccc(S(=O)(=O)Nc2ccc(OC)nn2)cc1 (centres undefined)
17.1 µM	0%	19.9 µM	18 µM		CCOC1Oc2ccc(F)cc2C(=O)/C1=C\Nc1cccc(S(N)(=O)=O)c1 (centres undefined)
2.1 µM	30%	20.1 µM	16.8 µM		CCOC1Oc2ccc(CC)cc2C(=O)/C1=C\Nc1cccc(S(N)(=O)=O)c1 (centres undefined)
